This note sets out measurements from ChEMBL document CHEMBL1127529, “Antipsoriatic anthrones with modulated redox properties. 2. Novel derivatives of chrysarobin and isochrysarobin--antiproliferative activity and 5-lipoxygenase inhibition” (J Med Chem, 1994).

Broadly, the IC50 is the concentration at which inhibition is half-maximal. Read a high IC50 as weaker potency in that assay. Broadly, the logP is a log measure of how a compound divides between an organic and an aqueous phase.

A value given as a limit tells only on which side of the number the result lay.

A short description of data set [1]: Reducing activity against 2,2-diphenyl-1-picrylhydrazyl (DPPH) with equimolar compound. The format is functional. In a few lines:
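Test compound and DPPH, each 10⁻⁴ M in acetone/PBS (1-1 v/v), mixed 1 mL + 1 mL. DPPH reduction followed spectrophotometrically at 516 nm. Reciprocal DPPH concentration plotted against time gave straight lines, and second-order rate constants (M⁻¹ s⁻¹) were taken from the slopes. Values are means, N = 3-6. Highly reactive compounds gave approximate values only.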
On the technique in general: The DPPH test is a chemical assay of radical scavenging.

The next data set concerns HaCaT. Briefly: Antiproliferative activity against HaCaT cells. The settings on record: Homo sapiens. It counts as functional, cell-based. In a few lines:
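HaCaT human keratinocytes were kept in DMEM with 10% FCS, penicillin and streptomycin at 37 °C under 8% CO2. After 48 h the cells were detached with trypsin/EDTA and counted by phase-contrast microscopy.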

In data set [2] the target is T1, Arachidonate 5-lipoxygenase (Bos taurus, UniProt Q9BEG3).
T1 sequence (Q9BEG3 whole entry): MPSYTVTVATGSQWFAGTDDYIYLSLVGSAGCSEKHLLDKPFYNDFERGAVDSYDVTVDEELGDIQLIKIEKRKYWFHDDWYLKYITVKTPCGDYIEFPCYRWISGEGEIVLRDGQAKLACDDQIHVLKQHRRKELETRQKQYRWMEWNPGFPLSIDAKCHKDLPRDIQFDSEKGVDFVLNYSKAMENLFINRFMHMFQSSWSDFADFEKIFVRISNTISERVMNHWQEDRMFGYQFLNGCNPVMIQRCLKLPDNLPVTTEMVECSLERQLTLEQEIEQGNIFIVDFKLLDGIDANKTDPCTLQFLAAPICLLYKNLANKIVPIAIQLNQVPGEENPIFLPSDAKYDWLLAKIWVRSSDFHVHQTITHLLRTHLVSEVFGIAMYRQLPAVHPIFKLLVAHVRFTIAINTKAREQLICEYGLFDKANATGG
Briefly: Inhibition of 5-lipoxygenase in bovine polymorphonuclear leukocytes. The format is cell-based. The essentials:
(§1)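 Bovine PMNL (10^7 cells/mL) were stimulated with Ca-ionophore. Compound was preincubated for 15 min at 37 °C.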

The nature of data set [3]: Partition coefficient (logP) (HPLC). The format is physicochemical. The settings on record: octanol/water. In a few lines: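 Reversed-phase HPLC with MeOH/water/HOAc (77-23-0.1) as eluant, adjusted to pH 5.5 with concentrated NH3.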
Data set [4] can be described thus: Deoxyribose degradation assay as hydroxy radical formation. The format is functional. The essentials:
(§2)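 2-Deoxy-D-ribose (2 mM) was incubated with FeCl3 (0.1 mM) and compound (75 μM) in KH2PO4-KOH buffer pH 7.4 (30 mM) for 2 h at 37 °C with shaking. TBA-reactive material was read at 532 nm. Result is µmol malondialdehyde per mmol deoxyribose.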

The next data set deals with Liposome. Briefly: Inhibition of 2,2'-azobis(2-aminopropane)hydrochloride (AAPH) induced lipid peroxidation in bovine brain phospholipid liposomes. It counts as functional, subcellular, Bos taurus.
Data set [5] is described as follows: Deoxyribose degradation as a measure of hydroxy radical formation. It counts as functional. The essentials:
as §2

Data set [6] addresses T2, Polyunsaturated fatty acid 5-lipoxygenase (Homo sapiens, UniProt P09917).
T2 sequence (P09917 whole entry): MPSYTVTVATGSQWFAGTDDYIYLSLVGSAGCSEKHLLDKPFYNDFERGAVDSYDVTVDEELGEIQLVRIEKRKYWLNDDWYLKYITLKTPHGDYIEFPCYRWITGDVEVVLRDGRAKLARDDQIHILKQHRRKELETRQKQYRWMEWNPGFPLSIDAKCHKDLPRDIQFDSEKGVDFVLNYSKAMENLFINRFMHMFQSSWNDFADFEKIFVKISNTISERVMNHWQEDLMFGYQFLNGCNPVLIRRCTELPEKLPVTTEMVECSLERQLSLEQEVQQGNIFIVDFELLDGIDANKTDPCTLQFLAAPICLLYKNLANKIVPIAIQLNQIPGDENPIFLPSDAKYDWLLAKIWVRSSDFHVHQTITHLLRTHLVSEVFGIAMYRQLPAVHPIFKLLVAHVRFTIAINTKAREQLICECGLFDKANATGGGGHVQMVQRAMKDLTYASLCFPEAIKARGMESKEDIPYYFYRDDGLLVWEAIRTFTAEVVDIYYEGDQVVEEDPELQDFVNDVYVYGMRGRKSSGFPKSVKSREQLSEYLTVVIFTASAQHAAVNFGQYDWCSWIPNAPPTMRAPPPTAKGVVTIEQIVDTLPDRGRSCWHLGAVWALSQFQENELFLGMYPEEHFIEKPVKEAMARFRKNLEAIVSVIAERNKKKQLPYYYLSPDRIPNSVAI
As to the kind of experiment: Inhibitory concentration against arachidonic acid 5-lipoxygenation. The format is functional. In a few lines: as §1

Molecule `O=C1c2c(O)cccc2Cc2cc(Cc3ccc(O)cc3O)cc(O)c21` returned a kDPPH in data set [1] of 39.3 M⁻¹ s⁻¹. The results for the IC50 (in the data set with HaCaT; in data set [2]; in the data set on Liposome) were 0.5 µM, 7 µM and 16 µM, respectively. In data set [3], this molecule displayed a logP of 3.67. For the same molecule, the DD (uM of MDA mM-1) in data set [4] amounted to 3.26.
Turning to `COc1c(OC)c(OC(C)=O)c2cc(Cl)ccc2c1OC(C)=O` [LONAPALENE], the results for the IC50 in the data set on HaCaT and with Liposome were 3.2 µM and > 50 µM, respectively. Also, in data set [4], the DD (uM of MDA mM-1) was < 0.15.
In data set [1], `O=C1c2c(O)cccc2Cc2cc(Cc3ccc(O)cc3)cc(O)c21` gave a kDPPH of 12.6 M⁻¹ s⁻¹. In addition, the values for the IC50 (in the data set with HaCaT; in data set [2]; with Liposome) were 0.4 µM, > 30 µM and 14 µM, respectively. Besides, the logP in data set [3] was determined as 4.52. The same molecule gave a DD (uM of MDA mM-1) in data set [4] of 0.27.
As to `O=C1c2c(O)cccc2Cc2ccc(Cc3ccccc3O)c(O)c21`, the kDPPH in data set [1] was > 100 M⁻¹ s⁻¹. The IC50 in the data set on HaCaT came to 0.7 µM; in data set [2], 5 µM; with Liposome, 25 µM. This molecule also came in with a logP in data set [3] of 4.67. Moreover, the DD (uM of MDA mM-1) in data set [5] was found to be 0.35.
For the molecule `Cc1ccc(Cc2ccc3c(c2O)C(=O)c2c(O)cccc2C3)cc1`, in data set [1], the kDPPH came out at 8.5 M⁻¹ s⁻¹. Moreover, in data set [2], the IC50 is > 30 µM. The logP in data set [3] is 6.04. Further, in data set [4], the DD (uM of MDA mM-1) is < 0.25.
In the case of `O=C1c2c(O)cccc2Cc2ccc(Cc3ccc(O)cc3O)c(O)c21`, the kDPPH in data set [1] was > 100 M⁻¹ s⁻¹. The values for the IC50 (with HaCaT; in data set [2]; with Liposome) were 1.5 µM, 5 µM and 16 µM, respectively. The same molecule had a logP in data set [3] of 3.68. The molecule also registered a DD (uM of MDA mM-1) in data set [5] of 0.34.
`COc1ccc(Cc2cc(O)c3c(c2)Cc2cccc(O)c2C3=O)c(OC)c1` registered a kDPPH in data set [1] of 10.3 M⁻¹ s⁻¹. Also, the IC50 with HaCaT is 0.4 µM; in data set [2], > 30 µM; with Liposome, > 200 µM. In addition, the logP in data set [3] is 5.34. Also, in data set [5], the DD (uM of MDA mM-1) was 0.32.
For the molecule `O=C1c2c(O)cccc2Cc2ccc(CCCc3ccc(O)cc3)c(O)c21`, the kDPPH in data set [1] was > 100 M⁻¹ s⁻¹. Further, the results for the IC50 (in the data set on HaCaT; in data set [2]; in the data set on Liposome) were 0.4 µM, 2 µM and 50 µM, respectively. Besides, the logP in data set [3] was 5.27. In addition, the DD (uM of MDA mM-1) in data set [5] is < 0.15.
In the case of `O=C1c2c(O)cccc2Cc2cccc(O)c21` [ANTHRALIN], in data set [1], the kDPPH came to 24.2 M⁻¹ s⁻¹. Further, the IC50 in the data set with HaCaT turned out to be 0.2 µM; in data set [6], 7 µM; with Liposome, 79 µM.
`O=C(O)c1ccccc1Cc1ccc2c(c1O)C(=O)c1c(O)cccc1C2` returned a kDPPH in data set [1] of 16.9 M⁻¹ s⁻¹. In addition, the values for the IC50 (with HaCaT; in data set [2]; in the data set on Liposome) were > 5 µM, 4 µM and 42 µM, respectively. In addition, the logP in data set [3] worked out at 4.48. The same molecule came in with a DD (uM of MDA mM-1) in data set [5] of 1.2.
With `O=C1c2c(O)cccc2Cc2cc(Cc3ccc(O)c(O)c3)cc(O)c21`, the kDPPH in data set [1] is > 100 M⁻¹ s⁻¹. For the same molecule, the figures for the concentration for half-maximal inhibition (IC50) (with HaCaT; in data set [2]; in the data set with Liposome) were 0.5 µM, 2 µM and 4 µM, respectively. This molecule yielded a logP in data set [3] of 3.88. In data set [5], this molecule gave a DD (uM of MDA mM-1) of 0.41.
Take `O=C1c2c(O)cccc2Cc2ccc(Cc3ccc(O)cc3)c(O)c21`: in data set [1], the kDPPH is > 100 M⁻¹ s⁻¹. For the same molecule, the IC50 in the data set on HaCaT is 0.8 µM; in data set [2], 7 µM; with Liposome, 43 µM. This molecule had a logP in data set [3] of 4.66. Further, the DD (uM of MDA mM-1) in data set [5] was 0.38.
`O=C(c1ccccc1)c1ccc2c(c1O)C(=O)c1c(O)cccc1C2`: the kDPPH in data set [1] was > 100 M⁻¹ s⁻¹. For the same molecule, the figures for the IC50 (in the data set on HaCaT; in data set [2]; with Liposome) were 1.6 µM, 18 µM and 43 µM, respectively. The same molecule gave a logP in data set [3] of 4.47. Moreover, the DD (uM of MDA mM-1) in data set [5] amounted to 2.68.
